Laboratory results as given in ChEMBL document CHEMBL4725448, “Substituted Azabicyclo[2.2.1]heptanes as Selective Orexin-1 Antagonists: Discovery of JNJ-54717793” (ACS Med Chem Lett, 2020).

Key:
PXR (NR1I2) = molecular target: T1, PXR (NR1I2) (Homo sapiens, UniProt O75469); test: Induction of human PXR at 10 uM relative to control; type: ADME; settings: read-out: Activity
T1 sequence (O75469 whole entry): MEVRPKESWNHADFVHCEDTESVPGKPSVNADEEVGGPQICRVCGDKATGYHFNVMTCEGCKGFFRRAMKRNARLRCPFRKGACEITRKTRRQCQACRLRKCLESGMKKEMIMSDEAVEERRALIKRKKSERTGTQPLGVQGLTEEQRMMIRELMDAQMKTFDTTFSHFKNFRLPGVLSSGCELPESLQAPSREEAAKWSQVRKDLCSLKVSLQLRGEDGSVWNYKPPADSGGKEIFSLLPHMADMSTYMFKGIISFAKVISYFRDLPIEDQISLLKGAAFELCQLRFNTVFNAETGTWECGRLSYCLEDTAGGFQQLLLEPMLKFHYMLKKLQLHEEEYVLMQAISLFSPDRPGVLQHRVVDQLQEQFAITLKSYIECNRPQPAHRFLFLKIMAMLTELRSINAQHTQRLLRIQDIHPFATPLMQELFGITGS
Procedure, shortened: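 Human PXR activation as an indirect measure of CYP3A4 induction, at 10 μM, expressed as % of rifampicin control activation.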

[1] = Cmax in mouse assessed as NOAEL at 200 mg/kg/day, po administered as repeated dose for 13 days; type: ADME, organism-based; design: route oral, dose 200 mg/kg/day, time 13 day; settings: in vivo
[2] = Lipophilicity, logD of the compound at pH 7.4; type: physicochemical; settings: buffer
[3] = Stability in human liver microsomes assessed as extraction ratio; type: ADME, Microsome; settings: read-out: ERH
Procedure, shortened: (§1)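 Metabolic stability in human or rat liver microsomes, expressed as extraction ratios.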

[4] = Stability in rat liver microsomes assessed as extraction ratio; type: ADME, Microsome; settings: read-out: ERH; procedure, shortened: as §1
[5] = Ex vivo receptor occupancy at OX1R in Sprague-Dawley rat brain tenia tecta using [3H]SB-674042 labelling at 30 mg/kg, po measured after 2 hrs by autoradiography; type: functional
Procedure, shortened: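 Ex vivo OX1R binding autoradiography in rat tenia tecta after a 30 mg/kg po dose; percent occupancy read at 0.5 and 2 h.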

[6] = Drug concentration in Sprague-Dawley rat plasma at 30 mg/kg, po after 0.5 hrs by LC-MS/MS analysis; type: ADME, organism-based
Procedure, shortened: (§2)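 Brain and plasma levels (ng/mL) sampled 0.5 h after oral dosing at 10 or 30 mg/kg, alongside the ex vivo tenia tecta occupancy study.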

[7] = Stability in dog liver microsomes assessed as extraction ratio; type: ADME, Canis lupus familiaris, Microsome; settings: read-out: ERH
[8] = Stability in mouse liver microsomes assessed as extraction ratio; type: ADME, Microsome; settings: read-out: ERH
[9] = Protein binding in rat plasma assessed as free fraction; type: ADME, cell-free
[10] = Protein binding in dog plasma assessed as free fraction; type: ADME, cell-free, Canis lupus familiaris
[11] = Protein binding in rat brain assessed as free fraction; type: ADME, tissue-based
[12] = Permeability across apical to basolateral side in MDCK cells; type: ADME, cell-based, Canis lupus familiaris; settings: dog
[13] = Cmax in rat assessed as NOAEL at 250 mg/kg, po administered as repeated dose for 5 days; type: ADME, organism-based; design: route oral, dose 250 mg/kg, time 5 day; settings: in vivo
[14] = Oral bioavailability in dog at […]; type: ADME, organism-based, Canis lupus familiaris; settings: in vivo, dose 2.5 mg/kg
[15] = Clearance in mouse at 1 mg/kg, iv and 5 mg/kg, po; type: ADME, organism-based; settings: in vivo
[16] = Clearance in rat at 1 mg/kg, iv and 5 mg/kg, po; type: ADME, organism-based; settings: in vivo
[17] = Cmax in mouse at 1 mg/kg, iv and 5 mg/kg, po; type: ADME, organism-based; design: dose 5 mg/kg; settings: in vivo
[18] = Cmax in rat at 1 mg/kg, iv and 5 mg/kg, po; type: ADME, organism-based; design: dose 5 mg/kg; settings: in vivo
[19] = Cmax in dog at 0.5 mg/kg, iv and […], po; type: ADME, organism-based, Canis lupus familiaris; design: dose 2.5 mg/kg; settings: in vivo
[20] = Volume of distribution at steady state in mouse at 1 mg/kg, iv and 5 mg/kg, po; type: ADME, organism-based; settings: in vivo, read-out: Vdss
[21] = Oral bioavailability in primate at 5 mg/kg; type: ADME, organism-based; settings: primates, in vivo
[22] = Clearance in primate; type: ADME; settings: primates
[23] = Cmax in primate; type: ADME; settings: primates
[24] = AUC (0 to 24 hrs) in mouse assessed as NOAEL at 200 mg/kg/day, po administered as repeated dose for 13 days; type: ADME, organism-based; design: route oral, dose 200 mg/kg/day, time 13 day; settings: in vivo
[25] = Cmax in dog assessed as NOAEL at 25 mg/kg, po administered for 6 days; type: ADME, organism-based, Canis lupus familiaris; design: route oral, dose 25 mg/kg, time 6 day; settings: in vivo
Procedure, shortened: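 Six-day dog toxicology study with oral dosing; NOAEL-level Cmax; exposures compared between sexes and between day 0 and day 5.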

[26] = AUC in rat assessed as NOAEL at 250 mg/kg, po administered as repeated dose for 5 days; type: ADME, organism-based; design: time 5 day, dose 250 mg/kg; settings: in vivo
[27] = Drug concentration in Sprague-Dawley rat plasma at 10 mg/kg, po after 0.5 hrs by LC-MS/MS analysis; type: ADME, organism-based; procedure, shortened: as §2
[28] = Cmax in human at 50 mg/day; type: ADME; design: dose 50 mg
[29] = […] clearance in rat at 1 mg/kg, iv and 5 mg/kg, po; type: ADME, organism-based; settings: in vivo
[30] = […] clearance in dog at 0.5 mg/kg, iv and […], po; type: ADME, organism-based, Canis lupus familiaris; settings: in vivo, dose 2.5 mg/kg
[31] = […] clearance in nonhuman primate; type: ADME; settings: primates
[32] = Cmax in rat assessed as NOAEL at 200 mg/kg/day, po measured after immediately administered; type: ADME, organism-based; design: route oral, dose 200 mg/kg/day, time 13 day; settings: in vivo
[33] = AUC (0 to 24 hrs) in mouse assessed as NOAEL at 200 mg/kg/day, po measured after immediately administered; type: ADME, organism-based; design: route oral, dose 200 mg/kg/day, time 13 day; settings: in vivo

Compound: O=C(c1cccc(F)c1-c1ncccn1)N1[C@@H]2CC[C@H]1[C@H](Nc1cnc(C(F)(F)F)cn1)C2
- activity at 10 µM (PXR (NR1I2)): 29%
- Cmax [1]: 24800 ng/mL
- logD [2]: 2.18
- hepatic extraction ratio [3]: < 0.3
- hepatic extraction ratio [4]: 0.31
- Activity [5]: 100%
- concentration at 0.5 h [6]: 4960 ng/mL
- hepatic extraction ratio [7]: < 0.3
- hepatic extraction ratio [8]: 0.4
- fraction unbound [9]: 0.23
- fraction unbound [10]: 0.21
- fraction unbound [11]: 0.09
- Papp A→B [12]: 1.95 ×10⁻⁶ cm/s
- Cmax [13]: 15000 ng/mL
- bioavailability [14]: 48%
- clearance [15]: 21 mL/min/kg
- clearance [16]: 17 mL/min/kg
- Cmax [17]: 1500 ng/mL
- Cmax [18]: 1370 ng/mL
- Cmax [19]: 2240 ng/mL
- Vd [20]: 1.1 L/kg
- bioavailability [21]: 22%
- clearance [22]: 14 mL/min/kg
- Cmax [23]: 349 ng/mL
- AUC at 312 h [24]: 84100 ng·h/mL
- Cmax [25]: 15100 ng/mL
- AUC at 120 h [26]: 101 µg·h/mL
- concentration at 0.5 h [27]: 1190 ng/mL
- Cmax [28]: 537 ng/mL
- clearance [29]: 17 mL/min/kg
- clearance [30]: 4.8 mL/min/kg
- CLint scaled [31]: 13 mL/min/kg
- Cmax [32]: 30900 ng/mL
- AUC at 312 h [33]: 225 µg·h/mL
